Reference: ChEMBL document CHEMBL1156948, “Statistical molecular design of a focused salicylidene acylhydrazide library and multivariate QSAR of inhibition of type III secretion in the Gram-negative bacterium Yersinia” (Bioorg Med Chem, 2010)
Calls of active or inactive are those of the source. The rule behind the calls is not given here.

Assays:
[1] = tested on: Yersinia pseudotuberculosis YPIII; experiment: Inhibition of T3S in Yersinia pseudotuberculosis YPIII expressing yopE-luxAB at 50 uM after 3 hrs by luciferase reporter gene assay
Method in brief: (§1)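 Strain YPIII pIB102 (yopE-luxAB) grown overnight at room temperature in BHI with 5 mM EGTA and 20 mM MgCl2 (calcium depletion), adjusted to OD600 0.088–0.095. Compound added from DMSO at 1.56–200 µM final (eight concentrations). Shaken 1 h at room temperature, then 2 h at 37 °C. Decanal added and light emission read immediately. Triplicates, repeated at least three times.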

[2] = tested on: Yersinia pseudotuberculosis YPIII; experiment: Inhibition of T3S in Yersinia pseudotuberculosis YPIII expressing yopE-luxAB at 25 uM after 3 hrs by luciferase reporter gene assay; method in brief: as §1
Escherichia coli [3] = experiment: Antibacterial activity against Escherichia coli DH5[alpha] at 100 uM after 23 hrs by broth dilution assay; type: functional, organism-based
Method in brief: (§2)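 Overnight LB culture of E. coli DH5α grown at 37 °C, diluted to OD600 0.1 in LB with 2.5 mM CaCl2; compound added from DMSO stock to final 50 or 100 µM. Incubated at 37 °C with absorbance at 595 nm followed over 23 h.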

[4] = tested on: Yersinia pseudotuberculosis; experiment: Antibacterial activity against Yersinia pseudotuberculosis expressing pIB102 at 50 uM after 23 hrs by broth dilution assay; type: functional, organism-based
Method in brief: (§3)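 Wild-type pIB102 grown overnight in LB at room temperature, diluted to OD600 = 0.1 in LB with 2.5 mM CaCl2. Compound added from DMSO stock to final 50 and 100 µM. Incubated at 37 °C with absorbance at 595 nm read over 23 h.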

[5] = tested on: Yersinia pseudotuberculosis YPIII; experiment: Inhibition of T3S in Yersinia pseudotuberculosis YPIII expressing yopE-luxAB at 3.13 uM after 3 hrs by luciferase reporter gene assay; method in brief: as §1
[6] = tested on: Yersinia pseudotuberculosis; experiment: Antibacterial activity against Yersinia pseudotuberculosis expressing pIB102 at 100 uM after 23 hrs by broth dilution assay; type: functional, organism-based; method in brief: as §3
[7] = tested on: Yersinia pseudotuberculosis YPIII; experiment: Inhibition of T3S in Yersinia pseudotuberculosis YPIII expressing yopE-luxAB at 12.5 uM after 3 hrs by luciferase reporter gene assay; method in brief: as §1
[8] = tested on: Yersinia pseudotuberculosis YPIII; experiment: Inhibition of T3S in Yersinia pseudotuberculosis YPIII expressing yopE-luxAB at 1.56 uM after 3 hrs by luciferase reporter gene assay; method in brief: as §1
[9] = tested on: Yersinia pseudotuberculosis YPIII; experiment: Inhibition of T3S in Yersinia pseudotuberculosis YPIII expressing yopE-luxAB at 200 uM after 3 hrs by luciferase reporter gene assay; method in brief: as §1
Escherichia coli [10] = experiment: Antibacterial activity against Escherichia coli DH5[alpha] at 50 uM after 23 hrs by broth dilution assay; type: functional, organism-based; method in brief: as §2
[11] = tested on: Yersinia pseudotuberculosis YPIII; experiment: Inhibition of T3S in Yersinia pseudotuberculosis YPIII expressing yopE-luxAB at 100 uM after 3 hrs by luciferase reporter gene assay; method in brief: as §1
[12] = tested on: Yersinia pseudotuberculosis YPIII; experiment: Inhibition of T3S in Yersinia pseudotuberculosis YPIII expressing yopE-luxAB at 6.25 uM after 3 hrs by luciferase reporter gene assay; method in brief: as §1

Compound | inhibition [1] [%] | inhibition [2] [%] | Activity (Escherichia coli [3]) | Activity [4] | inhibition [5] [%] | Activity [6] | inhibition [7] [%] | inhibition [8] [%] | inhibition [9] [%] | Activity (Escherichia coli [10]) | inhibition [11] [%] | inhibition [12] [%]
COc1cc(Br)cc(/C=N/NC(=O)CCc2ccc(O)cc2)c1O | 23 | 18 | inactive | inactive | 3 | inactive | 11 | -10 | 52 | inactive | 36 | 9
COc1ccc(Br)c(/C=N/NC(=O)CC#N)c1O | 25 | 20 | inactive | inactive | 12 | inactive | 18 | -9 | 59 | inactive | 57 | 17
O=C(N/N=C/c1ccc(O)c(O)c1O)c1ccccc1[N+](=O)[O-] | 36 | 22 | inactive | inactive | 5 | inactive | 20 | -8 | 96 | inactive | 74 | 16
O=C(N/N=C/c1ccc(Cl)cc1O)c1ccc(Br)cc1 | 27 | 29 | inactive | inactive | 11 | inactive | 26 | -6 | 10 | inactive | 22 | 14
O=C(CC12CC3CC(CC(C3)C1)C2)N/N=C/c1ccc(Cl)cc1O | 32 | 25 | inactive | inactive | 7 | inactive | 19 | 0 | 29 | inactive | 26 | 18
COc1cc([N+](=O)[O-])cc(/C=N/NC(=O)CC#N)c1O | 39 | 27 | inactive | inactive | 4 | inactive | 24 | -4 | 43 | inactive | 39 | 14
N#CCC(=O)N/N=C/c1cc(Br)ccc1O | 86 | 55 | inactive | inactive | 11 | inactive | 22 | 0 | 99 | inactive | 97 | 6
COc1cccc(C(=O)N/N=C/c2cc(OC)cc(OC)c2O)c1 | 43 | 20 | inactive | inactive | 4 | inactive | 13 | -7 | 76 | inactive | 63 | 9
COc1ccc(/C=N/NC(=O)c2sc3ccccc3c2Cl)c(O)c1 | 27 | 15 | inactive | inactive | -2 | inactive | 12 | -2 | 50 | inactive | 35 | 10
COc1cc(C(=O)N/N=C/c2cc(Cl)cc(Cl)c2O)cc(OC)c1OC | 27 | 18 | inactive | inactive | 13 | inactive | 14 | -10 | 40 | inactive | 29 | 8
COc1ccc(/C=N/NC(=O)CCc2ccc(O)cc2)c(O)c1 | 22 | 12 | inactive | inactive | -1 | inactive | 16 | -2 | 88 | inactive | 45 | 4
O=C(N/N=C/c1cccc(F)c1O)c1cccc(C(F)(F)F)c1 | 32 | 30 | inactive | inactive | 3 | inactive | 14 | -10 | 65 | inactive | 48 | 5
COc1cc(/C=N/NC(=O)c2cccc(C(F)(F)F)c2)c(O)c(OC)c1 | 66 | 39 | inactive | inactive | 10 | inactive | 24 | -10 | 75 | inactive | 74 | 21
COc1ccc(Br)c(C(=O)N/N=C/c2cc(C(C)(C)C)ccc2O)c1 | 33 | 18 | inactive | inactive | 0 | inactive | 26 | 3 | 20 | inactive | 22 | 6
COc1ccc(Br)c(C(=O)N/N=C/c2cc([N+](=O)[O-])cc([N+](=O)[O-])c2O)c1 | 30 | 23 | inactive | inactive | 0 | inactive | 12 | -7 | 25 | inactive | 30 | 13
CCN(CC)c1ccc(/C=N/NC(=O)c2cc(Cl)cc(Cl)c2)c(O)c1 | 43 | 34 | inactive | inactive | 19 | inactive | 29 | -6 | 46 | inactive | 46 | 22
COc1cc(Br)cc(/C=N/NC(=O)c2sc3ccccc3c2Cl)c1O | 34 | 23 | inactive | inactive | 10 | inactive | 20 | -6 | 39 | inactive | 40 | 12
O=C(N/N=C/c1cc(F)cc(Cl)c1O)c1cc(Cl)cc(Cl)c1 | 19 | 11 | inactive | inactive | 4 | inactive | 10 | -10 | 13 | inactive | 24 | 12
O=C(N/N=C/c1cc(Cl)cc(Cl)c1O)c1ccccc1[N+](=O)[O-] | 61 | 18 | inactive | inactive | 16 | inactive | 4 | -4 | 92 | inactive | 88 | 8
CC(C)(C)c1ccc(O)c(/C=N/NC(=O)c2ccc(Br)cc2)c1 | 39 | 34 | inactive | inactive | 0 | inactive | 29 | 4 | 37 | inactive | 34 | 19
